Measured values: ChEMBL document CHEMBL3400028, “Evaluation of Aconitum diterpenoid alkaloids as antiproliferative agents” (2015)

Assays:
Format in all cases: functional
[1] = Selectivity ratio of GI50 for human KB cells to GI50 for multidrug-resistant P-gp expressing human KBVIN cells
Method in brief: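 Ratio of GI50 in parental KB to GI50 in P-gp-overexpressing KB-VIN. […] KB-VIN cells were grown 7–10 days without vincristine before the assay.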

DU-145 = experiment: Antiproliferative activity against human DU145 cells by sulforhodamine B assay
Method in brief: (§1)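 Cells in RPMI 1640 (25 mM HEPES, 2 mM L-glutamine, 10% heat-inactivated FBS, antibiotics) at 37 °C, 5% CO2. Seeded at 3–5 × 10³/well with graded concentrations, paclitaxel as assay control, for 72 h. TCA-fixed, stained with 0.04% SRB, dye dissolved in 10 mM Tris, A515 read. GI50 is the concentration halving absorbance versus untreated cells; three or more experiments.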

[2] = Antiproliferative activity against multidrug-resistant P-gp expressing human KBVIN cells by sulforhodamine B assay
Method in brief: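 Vincristine-resistant KB subline kept in 100 nM vincristine, then grown 7–10 days without it before testing. RPMI 1640 with 10% FBS, 37 °C, 5% CO2. 3–5 × 10³ cells/well exposed 72 h to a concentration series, paclitaxel as assay control. SRB staining after TCA fixation, A515 read. GI50 is the 50% absorbance reduction versus untreated cells; three or more experiments.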

A549 = experiment: Antiproliferative activity against human A549 cells by sulforhodamine B assay; method in brief: as §1
KB = experiment: Antiproliferative activity against human KB cells by sulforhodamine B assay; method in brief: as §1

| SMILES | RatioGI50 [1] | GI50 (DU-145) [µM] | GI50 [2] [µM] | GI50 (A549) [µM] | GI50 (KB) [µM] |
| --- | --- | --- | --- | --- | --- |
| C=C1[C@H]2C[C@@]3([C@@H]1OC(C)=O)[C@@H](C[C@@H]2O)[C@@]12C4[C@@H]3C[C@@H]1[C@@](C)(CC[C@@H]2O)C[N+]4([O-])CC (stereo not given in full) | >20 | > 20 | > 20 | > 20 | > 20 |
| CCN1C[C@]2(C)CC[C@H](OC)[C@@]34[C@@H]5C[C@H]6[C@H](O)[C@@H]5[C@@]5(C[C@@H]6OC)OCO[C@@]5(C(=O)[C@H]23)[C@@H]14 [YUNNADELPHININE] | >20 | > 20 | > 20 | > 20 | > 20 |
| C=C1[C@H]2C[C@@H]3C4N5C[C@]6(C)CCC[C@@]47[C@@H]6[C@@H]5C[C@]3([C@@H]1O)[C@H]7[C@H]2OC(=O)c1ccc([N+](=O)[O-])cc1 | 10 | 10 | 10 | 10 | 10 |
| C=C1[C@H]2C[C@H]3C4N5C[C@]6(C)CCC[C@]47[C@H]([C@H]2O)C3(C[C@]5(OC(=O)/C=C/c2ccccc2)[C@H]67)[C@@H]1O | >20 | > 20 | > 20 | > 20 | > 20 |
| C=C1[C@H]2C[C@@H]3C4N5C[C@]6(C)CCC[C@@]47[C@@H]6[C@@H]5C[C@]3([C@@H]1OC(=O)c1ccccc1)[C@H]7[C@H]2O | >20 | > 20 | > 20 | > 20 | > 20 |
| CCN1C2OC3CCC2(COC)[C@H]2[C@H](OC)[C@]4(O)C1[C@@]32[C@@H]1C[C@H]2[C@H](O)[C@@H]1[C@]4(O)C[C@@H]2OC | >20 | > 20 | > 20 | > 20 | > 20 |
| C=C1[C@H]2C[C@@H]3C4N5C[C@]6(C)CCC[C@@]47[C@@H]6[C@@]5(OC(=O)c4ccc(OC)cc4)C[C@]3([C@@H]1O)[C@H]7[C@H]2OC(=O)c1ccc(OC)cc1 | >20 | > 20 | > 20 | > 20 | > 20 |
| C=C1[C@H]2C[C@@H]3C4N5C[C@]6(C)CCC[C@@]47[C@@H]6[C@@]5(O)C[C@]3([C@@H]1OC(=O)c1cccc([N+](=O)[O-])c1)[C@H]7[C@H]2OC(=O)c1cccc([N+](=O)[O-])c1 | 0.99 | 5.2 | 5.6 | 5 | 5.6 |
| CO[C@H]1[C@@H]2C[C@@H]3[C@H]1[C@](O)(C[C@@H]2OC)[C@@]1(O)C2N=C[C@]4(COC(=O)c5ccccc5N)CC[C@H](OC)[C@@]23[C@@H]4[C@@H]1OC | >20 | > 20 | > 20 | > 20 | > 20 |
| CCN1C[C@]2(COC)CC[C@H](OC(=O)c3ccc([N+](=O)[O-])cc3)[C@]34C1[C@@](O)([C@@H](OC)[C@H]23)[C@@]1(O)C[C@H](OC)[C@H]2C[C@@H]4[C@@H]1[C@H]2OC(=O)c1ccc([N+](=O)[O-])cc1 | >20 | > 20 | > 20 | > 20 | > 20 |
| C=C1[C@H]2C[C@@]3([C@@H]1OC(=O)c1ccccc1)[C@@H](C[C@@H]2OC(=O)c1ccccc1)[C@@]12C4[C@@H]3C[C@@H]1[C@@](C)(CC[C@@H]2O)CN4CC | >20 | > 20 | > 20 | > 20 | > 20 |
| C=C1[C@H]2C[C@H]3C4N5C[C@]6(C)CCC[C@]47[C@H]([C@H]2O)C3(C[C@]5(OC(=O)c2ccccc2)[C@H]67)[C@@H]1O | >20 | > 20 | > 20 | > 20 | > 20 |
| C=C1[C@H]2C[C@@H]3C4N5C[C@]6(C)CCC[C@@]47[C@@H]6[C@@H]5C[C@]3([C@@H]1OC(=O)c1ccc(F)cc1)[C@H]7[C@H]2O | >20 | > 20 | > 20 | > 20 | > 20 |
| CCN1C[C@]2(COC)CC[C@H](OC)[C@]34C1C([C@H](OC)[C@H]23)[C@]1(OC(C)=O)[C@H]2[C@@H](OC(=O)c3ccccc3)[C@](O)(C[C@H]24)[C@@H](OC)[C@@H]1O [DEOXYACONITINE] | >20 | > 20 | > 20 | > 20 | > 20 |
| C=C1[C@H]2C[C@@]3(C4C[C@@H]5C6(C)CCC7O[C@H]6N(CC)C4C75[C@@H]3C[C@@H]2O)[C@@H]1O | >20 | > 20 | > 20 | > 20 | > 20 |
| COC[C@]12CN(C)C3[C@@H]4[C@H](OC)[C@H]1[C@@]3([C@@H](OC)C[C@H]2O)[C@@H]1C[C@@]2(O)[C@H](OC(=O)c3ccccc3)[C@@H]1[C@]4(OC(C)=O)[C@@H](O)[C@@H]2OC | >20 | > 20 | > 20 | > 20 | > 20 |
| C=C1[C@@H](O)[C@]23C[C@@H]1[C@@H](OC(=O)c1ccc(OC)c(OC)c1)C[C@H]2[C@@]12C4C3C[C@@H]1[C@@](C)(CC[C@H]2O)CN4CC | >20 | > 20 | > 20 | > 20 | > 20 |
| C=C1[C@H]2C[C@@H]3C4N5C[C@]6(C)CCC[C@@]47[C@@H]6[C@@H]5C[C@]3([C@@H]1OC(C)=O)[C@H]7[C@H]2O | >20 | > 20 | > 20 | > 20 | > 20 |
| C=C1[C@H]2C[C@@H]3C4N5C[C@]6(C)CCC[C@@]47[C@@H]6[C@@]5(O)C[C@]3([C@@H]1O)[C@H]7[C@H]2OC(=O)c1cccnc1 | >20 | > 20 | > 20 | > 20 | > 20 |
| C=C1[C@H]2C[C@@H]3C4N5C[C@]6(C)CCC[C@@]47[C@@H]6[C@@H]5C[C@]3([C@@H]1O)[C@H]7[C@H]2OC(=O)c1ccc(F)cc1 | >20 | > 20 | > 20 | > 20 | > 20 |
| C=C1[C@H]2C[C@@H]3C4N5C[C@]6(C)CCC[C@@]47[C@@H]6[C@@H]5C[C@]3([C@@H]1OC(=O)c1ccc([N+](=O)[O-])cc1)[C@H]7[C@H]2O | >20 | > 20 | > 20 | > 20 | > 20 |
| CCN1C[C@]2(COC)CC[C@H](O)[C@]34C1[C@@H]([C@H](OC)[C@H]23)[C@@]1(O)C[C@H](OC)[C@H]2C[C@@H]4[C@@H]1[C@H]2OC(=O)c1ccccc1 | >20 | > 20 | > 20 | > 20 | > 20 |
| C=C1[C@H]2C[C@@H]3C4N5C[C@]6(C)CCC[C@@]47[C@@H]6[C@@]5(O)C[C@]3([C@@H]1O)[C@H]7[C@H]2OC(=O)c1ccc([N+](=O)[O-])cc1 | 1 | 7.2 | 6.4 | 5.8 | 6.4 |
